In ChEMBL document CHEMBL1629544, “Inhibitors of strand transfer that prevent integration and inhibit human T-cell leukemia virus type 1 early replication” (Antimicrob Agents Chemother, 2008):
pIC50: −log10 of the molar value. Active and inactive are the calls of the source. No cut-off for these calls is given here.

What was measured:
[1] = Cytotoxic activity against human PBMC cells; format: cell-based
In short: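 Fresh uninfected PBMCs were cultured with various inhibitor concentrations, including 250, 500 and 1,000 μM, in three experiments per concentration. Cell viability was measured to derive CC50.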

PBMC [2] = experiment: Growth inhibition of human PBMC cells cocultured with irradiated HTLV-1 positive MT2 cells at 250 uM after 14 days; format: functional, cell-based
In short: (§1)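 PBMCs from HTLV-1-seronegative donors (Ficoll separation) were cocultured 5:1 with 60 Gy-irradiated HTLV-1-positive MT2 cells in RPMI 1640 with 100 U/ml IL-2. Compounds in DMSO were added at onset at final 0, 50, 100 or 250 μM, then at half the initial concentration on days 4, 7 and 10. Cells were counted on days 7, 14 and 21.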

PBMC [3] = experiment: Growth inhibition of human PBMC cells cocultured with irradiated HTLV-1 positive MT2 cells at 100 uM after 7 days; format: functional, cell-based; in short: as §1
PBMC [4] = experiment: Inhibition of HTLV-1 integrase strand transfer activity in PBMC cells at 100 uM measured on day 21; format: cell-based; settings: Human T-cell leukemia virus type I
PBMC [5] = experiment: Inhibition of HTLV-1 integrase strand transfer activity in PBMC cells at 50 uM measured on day 21; format: cell-based; settings: Human T-cell leukemia virus type I
PBMC [6] = experiment: Growth inhibition of human PBMC cells cocultured with irradiated HTLV-1 positive MT2 cells at 50 uM after 7 days; format: functional, cell-based; in short: as §1
PBMC [7] = experiment: Growth inhibition of human PBMC cells cocultured with irradiated HTLV-1 positive MT2 cells at 50 uM after 21 days; format: functional, cell-based; in short: as §1
PBMC [8] = experiment: Growth inhibition of human PBMC cells cocultured with irradiated HTLV-1 positive MT2 cells at 250 uM after 7 days; format: functional, cell-based; in short: as §1
PBMC [9] = experiment: Growth inhibition of human PBMC cells cocultured with irradiated HTLV-1 positive MT2 cells at 250 uM after 21 days; format: functional, cell-based; in short: as §1
PBMC [10] = experiment: Growth inhibition of human PBMC cells cocultured with irradiated HTLV-1 positive MT2 cells at 50 uM after 14 days; format: functional, cell-based; in short: as §1
PBMC [11] = experiment: Growth inhibition of human PBMC cells cocultured with irradiated HTLV-1 positive MT2 cells at 100 uM after 14 days; format: functional, cell-based; in short: as §1
PBMC [12] = experiment: Growth inhibition of human PBMC cells cocultured with irradiated HTLV-1 positive MT2 cells at 100 uM after 21 days; format: functional, cell-based; in short: as §1
[13] = system: Human T-cell leukemia virus type I; experiment: Inhibition of HTLV-1 integrase strand transfer activity at 5 uM
In short: (§2)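 Recombinant HTLV-1 integrase, expressed in E. coli BL21(DE3) and Ni-NTA purified. Donor was a 3′-recessed double-strand 54-bp HTLV-1 3′ LTR with synthetic target DNA, 1 pmol each oligonucleotide. Buffer: 25 mM HEPES pH 7.4, 10 mM β-mercaptoethanol, 10% glycerol, 7.5 mM MnCl₂. Incubated 60 min at 37°C. Products quantified by fluorescent PCR peak intensity, in triplicate; approximate IC50 by linear regression.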

[14] = Inhibition of HTLV-1 integrase strand transfer activity; set-up: species or system Human T-cell leukemia virus type I; in short: as §2
[15] = system: Human T-cell leukemia virus type I; experiment: Inhibition of HTLV-1 integrase strand transfer activity at 2 uM; in short: as §2
[16] = system: Human T-cell leukemia virus type I; experiment: Inhibition of HTLV-1 integrase strand transfer activity at 10 uM; in short: as §2
[17] = system: Human T-cell leukemia virus type I; experiment: Antiviral activity against HTLV-1 infected in PBMC cells cocultured with irradiated HTLV-1 positive MT2 cells assessed as decrease in […] load at 50 uM after 7 days by RT-PCR; format: functional, organism-based
In short: (§3)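 Donor PBMCs were cocultured 5:1 with 60 Gy-irradiated MT2 cells plus IL-2, with compound (DMSO) at 0, 50 or 100 μM, redosed at half concentration on days 4, 7 and 10. DNA was extracted on day 7. Real-time quantitative PCR for tax with albumin normalization used 250 ng DNA per reaction, in triplicate. The untreated load was set to 100 units.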

[18] = system: Human T-cell leukemia virus type I; experiment: Antiviral activity against HTLV-1 infected in PBMC cells cocultured with irradiated HTLV-1 positive MT2 cells assessed as decrease in […] load by RT-PCR; format: functional, organism-based; in short: as §3
[19] = system: Human T-cell leukemia virus type I; experiment: Antiviral activity against HTLV-1 infected in PBMC cells cocultured with irradiated HTLV-1 positive MT2 cells assessed as decrease in […] load 100 uM after 7 days by RT-PCR; format: functional, organism-based; in short: as §3

inhibition [13] | pIC50 [14] | inhibition [15] | inhibition [16] | Compound | CC50 [1] [µM] | inhibition (PBMC [2]) | inhibition (PBMC [3]) | inhibition (PBMC [4]) | inhibition (PBMC [5]) | inhibition (PBMC [6]) | inhibition (PBMC [7]) | inhibition (PBMC [8]) | inhibition (PBMC [9]) | inhibition (PBMC [10]) | inhibition (PBMC [11]) | inhibition (PBMC [12]) | Activity [17] | Activity [18] | Activity [19]
– | – | – | – | O=C(O)C(=O)CC(=O)c1cccn1Cc1ccc(F)cc1 | 520 | Active | Active | Active | Active | Active | Active | Active | Active | Active | Active | Active | – | – | –
Active | 5.14 | Active | Active | COc1cc(/C=C/c2ccc3ccc(C(=O)O)c(O)c3n2)cc(OC)c1O | – | Active | Active | – | – | Active | Active | Active | Active | Active | Active | Active | – | – | –
– | – | – | – | O=C(O)c1ccc2ccc(/C=C/c3cc(O)c(O)c(O)c3)nc2c1O | 10.7 | – | – | – | – | – | – | – | – | – | – | – | – | – | –
– | – | – | – | O=C(O)c1ccc2ccc(/C=C/c3ccc(O)c(O)c3)nc2c1O | – | Active | Active | – | – | Active | Active | Active | Active | Active | Active | Active | Active | Active | Active
Active | 5.28 | Active | Active | COc1cc(/C=C/c2ccc3ccc(C(=O)O)c(O)c3n2)cc(O)c1O | – | Active | Active | – | – | Active | Active | Active | Active | Active | Active | Active | – | – | –
– | – | – | – | O=C(O)C(=O)CC(=O)c1cccc(Cc2ccccc2)c1 | 220 | Active | Active | – | – | Active | Active | Active | Active | Active | Active | Active | Active | Active | Active
